Measured values gathered from unrelated publications.
Compare with care: the assays were run in different laboratories.
Target: Serine/threonine-protein kinase TBK1 (TBK1, Homo sapiens, UniProt Q9UHD2)

For O=C(NS(=O)(=O)c1ccc(NCC2CCOCC2)c([N+](=O)[O-])c1)c1ccc(N2CCN(Cc3ccc(C(F)(F)F)cc3-c3ccc(Cl)cc3)CC2)cc1Oc1cnc2[nH]ccc2c1, the remaining binding was 74% (cell-free assay, competition with immobilised ligand; 1 µM).
The inhibition of COc1cc2ncnc(Nc3ccc(Oc4ccccc4)cc3C)c2cc1OC is reported as 4% (enzyme activity, inhibitor; 1 µM).
The inhibition of Cc1ccc(Nc2nccc(N(C)c3ccc4c(C)n(C)nc4c3)n2)cc1S(N)(=O)=O is reported as 22% (enzyme activity, inhibitor; 0.3 µM).
CCCCNc1ncc2c(-c3ccc(F)cc3)nn(C[C@H]3CC[C@H](N)CC3)c2n1 has an inhibition of 9.8% (target engagement in cells, inhibitor, chemoproteomics; 20 mM).
With NS(=O)(=O)c1ccc(CNc2ccnc(Nc3cccc(NC(=O)N4CCCC4)c3)n2)cc1 the remaining activity was 68% (enzyme activity, inhibitor, radiometric; 1 µM).
CCN1CCN(Cc2ccc(NC(=O)c3ccc(C)c(Oc4ccnc5[nH]ccc45)c3)cc2C(F)(F)F)CC1 gave an inhibition of -24.4% (target engagement in cells, inhibitor, chemoproteomics; Huh-7; 10 µM).
With CNC(=O)c1cc(Oc2ccc(NC(=O)Nc3ccc(Cl)c(C(F)(F)F)c3)cc2)ccn1 the inhibition was 10% (enzyme activity, inhibitor; 10 µM).
With O=C(NCCCNc1ccnc(Nc2cccc(NC(=O)N3CCCC3)c2)n1)C1CCC1 the remaining activity was 36% (enzyme activity, inhibitor, radiometric; 1 µM).
With COCCOc1nc(-c2ccc(Cl)nc2)nc2c1CN(C(=O)c1ncn3ccccc13)CC2 the remaining binding was 68% (cell-free assay, competition with immobilised ligand; 0.1 µM).
With C=CC(=O)Nc1cc(Nc2nccc(Nc3cc(Cl)c(F)cc3C(C)(C)O)n2)c(OC)cc1N1CC[C@@H](N(C)C)C1 the inhibition was 1% (enzyme activity, inhibitor; 1 µM).
With C[S+]([O-])c1ccc(-c2nc(-c3ccncc3)c(-c3ccc(F)cc3)[nH]2)cc1 (stereo not shown) the remaining signal was 99.7% (cell-free assay; 0.5 µM).
With Cc1ccc(C(=O)NCc2ccsc2)cc1C#Cc1cn(C(C)C)c2ncnc(N)c12 the activity vs control was 87% (enzyme activity, inhibitor; 1 µM).
C[C@H](c1cccc(C#N)c1)n1cc(Cl)cc(C(N)=O)c1=N gave a remaining binding of 98% (cell-free assay, competition with immobilised ligand; 1 µM).
NS(=O)(=O)c1ccc(CNc2nc(Nc3cccc(NC(=O)N4CCCC4)c3)ncc2C2CC2)cc1 gave a remaining activity of 6% (enzyme activity, inhibitor, radiometric; 1 µM).
CN(c1ncccc1CNc1nc(Nc2ccc3c(c2)CC(=O)N3)ncc1C(F)(F)F)S(C)(=O)=O gave an inhibition of 73.7% (enzyme activity, inhibitor; 1 µM).
O=C(NCCCC1CCCCC1)c1ccc(CNC(=O)c2cnn(-c3ccccc3)c2C(F)(F)F)cc1 has a remaining binding of 100% (cell-free assay, competition with immobilised ligand; 0.1 µM).
Cc1nn(CC(F)(F)F)cc1Nc1nccc(NCCc2cnc[nH]2)n1 gave a remaining activity of 87% (enzyme activity, inhibitor, radiometric; 1 µM).
CN(C)C1CCN(CC#Cc2nn(C3CCCC3)c3nc(NCc4ccccc4)ncc23)C1 (stereo not shown) has an inhibition of 2% (enzyme activity, inhibitor, FRET; 0.1 µM).
CN(C)C(=O)Cn1cc(-c2nc(C3(c4ccc(-c5cnc(N)nc5)cc4)CC3)no2)cn1 gave a remaining binding of 87% (cell-free assay, competition with immobilised ligand; 1 µM).
The activity vs control of FC(F)(F)Oc1cccc(-c2cnc3ccc(-c4ccncc4)nn23)c1 is reported as 73% (enzyme activity, inhibitor, radiometric; 5 µM).
With O=C(Nc1cccc(Nc2ncc(Br)c(NCCc3cnc[nH]3)n2)c1)N1CCCC1 the remaining activity was 10% (enzyme activity, inhibitor, radiometric; 1 µM).
For CN([C@@H]1CCc2c(CC(=O)O)c3cc(S(C)(=O)=O)ccc3n2C1)S(=O)(=O)c1ccc(F)cc1, the remaining binding was 97% (cell-free assay, competition with immobilised ligand; 1 µM).
Cc1cc(NC(=O)c2cccc3cc(-c4cccc5[nH]nc(N)c45)ccc23)ccc1F has an activity vs control of 109% (enzyme activity, inhibitor; 0.1 µM).
With CCCS(=O)(=O)Nc1ccc(F)c(C(=O)c2c[nH]c3ncc(-c4ccc(Cl)cc4)cc23)c1F the inhibition was under 10% (enzyme activity, inhibitor; 1 µM).
O=C1Nc2ccc(Cl)cc2C1=Cc1cc(Cl)c(O)c(Cl)c1 has a remaining signal of 86.8% (cell-free assay; 0.5 µM).
NS(=O)(=O)c1ccc(CNc2nc(Nc3cccc(CN4CCOCC4)c3)ncc2C2CC2)cc1 gave a remaining activity of 10% (enzyme activity, inhibitor, radiometric; 1 µM).
CO[C@@H](C)c1c(Nc2ccc([C@@H](N(C)C(=O)C3CCS(=O)(=O)CC3)C(F)(F)F)cc2)cnc2cc(Cl)nn12 gave a remaining binding of 77% (cell-free assay, competition with immobilised ligand; 1 µM).
For Cc1nn(CC(F)(F)F)cc1Nc1ncc(C2CC2)c(NCCCNC(=O)C2CCC2)n1, the remaining activity was 4% (enzyme activity, inhibitor, radiometric; 1 µM).
The remaining binding of Cc1noc([C@H]2C[C@@H](c3ccc(C(F)(F)F)cc3)CN(C(=O)N3CCS(=O)(=O)C3)C2)n1 is reported as 68% (cell-free assay, competition with immobilised ligand; 1 µM).
With CCN(CC)CCNC(=O)c1c(C)[nH]c(/C=C2\C(=O)Nc3ccc(F)cc32)c1C the inhibition was 42% (enzyme activity, inhibitor; 0.3 µM).
With CN1CCc2cc(Nc3ncc(C4CC4)c(NCCCNC(=O)C4CCC4)n3)ccc2C1 the remaining activity was 1% (enzyme activity, inhibitor, radiometric; 1 µM).
